# From PubChem
# Tb MetRS inh – blocks T. brucei methionyl-tRNA synthetase activity; purified T. brucei MetRS, ATP depletion, Kinase-Glo luminescence; inhibition, % at 11.9 µM; 0.4% of 360,000 active; AID 624268;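 active = inhibition above a per-plate cutoff of the control wells' mean inhibition plus 3 SD, cut at about 5.5% in these data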
#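 Material – parasite MetRS enzyme · Medium – HEPES-MgCl2-KCl buffer plus DTT, spermine, BSA, pyrophosphatase · Reagent – ATP, methionine and E. coli bulk tRNA substrates · Times – 15 min enzyme-compound preincubation, 2 h reaction, 10 min detection, 25 °C · Measured by – luminescence of leftover ATP · Evaluation – percent inhibition relative to median high and low control wells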
# NPR2 activator – GC-B (human) receptor activation | HEK293-GC-B cells, CNP EC30, cGMP TR-FRET; 0% at EC30 CNP, 100% saturating CNP | activation, % at 10 µM | 0.11% of 370,000 active | AID 1920062;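 active = activation at 10 µM reaching about 35% in either raw or pattern-adjusted values, limit read from the data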
# MT1-MMP act inh – MT1-MMP (human) activation inhibition. AID 651647. HT1080 RFP-PRO-GFP cells, GFP/RFP ratio fluorescence, overnight; percent of plate control window, DMSO zero. 0.061% of 360,000 active. GFP/RFP ratio change, % at 20 µM;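 active = GFP/RFP ratio change of at least 30% with cell ATP level not reduced by more than half and red fluorescence within 50% of control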
#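 Compound: 20 µM single dose, 1% DMSO / System: HT1080 RFP-PRO-GFP cells / Controls: DMSO and RFP-L50D-GFP cell wells / Read-out basis: GFP/RFP fluorescence ratio / Schedule: overnight compound exposure at 37 °C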
# Bfl-1 A1 inh – inhibitors of the anti-apoptotic protein A1, read as caspase activation. MEF A1-2A-BIM cells, Caspase-Glo 3/7 luminescence, 3 h; percent of clofoctol response, vehicle zero. caspase activation, % (no concentration beside the values). 0.066% of 330,000 active. AID 2462;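 active = over half of replicate activation scores above 10%, or exactly half above 10 with the replicate mean above 10; inconclusive = replicate mean below 10 yet half the replicates above 10; inactive = over half of replicates below 10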
# NPR1 activator – GC-A (human) enzyme activation; HEK293 GC-A cells, cGMP TR-FRET, EC30 ANP; 0% at EC30 ANP, 100% saturating ANP; activation, % at 10 µM; 0.14% of 370,000 active; in the data active = activation above about 40%
# SKN-1 block – blocks SKN-1 activity in C. elegans. 0.49% of 360,000 active. inhibition, % at 21.8 µM. AID 624304. C. elegans VP596 Pgst-4::GFP/RFP ratio, acrylamide-induced, 24 h;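 active = interference check ratio from 0.5 to 1.5 plus GFP to RFP signal ratio inhibition reaching or exceeding a fixed threshold, cut at about 30% in these data, passing the limit was not always enough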
# Hits are given with their value; – = inactive; ? = inconclusive; · = no result shown. This is a sample that favours compounds with a hit; in the whole collection about 1.1% have one here.
SMILES,Tb MetRS inh,NPR2 activator,MT1-MMP act inh,Bfl-1 A1 inh,NPR1 activator,SKN-1 block
Cc1ccc(NC(=O)c2ccc(CS(=O)(=O)Cc3ccccc3C)o2)c(C)c1,·,–,·,·,–,·
CC1=NN(c2ccccc2)C(=O)/C1=C/N(C)C,–,–,–,–,–,–
COC(=O)CSc1nc2cc(C)cc(C)c2cc1C#N,–,–,–,–,–,37
Cc1ccc(CNc2nc(C)nc3sc4c(c23)CCC4)cc1,–,45,–,–,40,–
CCOC(=O)N1CCN(C(=O)Nc2ccccc2)CC1,–,–,–,–,–,–
NC(=O)c1cc(N)ccc1N1CCCC1,–,–,–,–,–,60
COc1cccc(Oc2cn[nH]c2-c2ccc(OC)cc2O)c1,–,–,–,–,–,–
c1ccc(Cn2c(SC3CCCCC3)nnc2-c2cccnc2)cc1,·,–,·,·,–,·
COc1ccc(NC(=O)Cn2c(-c3ccccc3)cn(-c3ccc(C)cc3)c2=O)cc1,–,–,–,–,–,–
O=C(CSc1nnc2c(n1)[nH]c1ccc(F)cc12)Nc1ccccc1F,–,–,–,–,–,–
O[C@H](COc1cc(F)cc(F)c1)CN1CCC(C(O)(c2ccccc2)c2ccccc2)CC1,·,–,·,·,–,·
COc1ccc(S[C@]2(C(=O)N3CCCC3)CC(=O)N(C(=O)/C=C/c3ccccc3)[C@@H]2c2ccc(OC)cc2)cc1,·,–,·,·,–,·
Cc1ccc(N2C(=O)c3cccc([N+](=O)[O-])c3C2=O)cc1C,–,–,–,–,72,–
CCCOC(=O)c1cc(=O)[nH]c2ccccc12,–,–,–,–,–,37
O=C(OC1CCOC1=O)C1CCN(S(=O)(=O)c2ccc(Cl)c(C(F)(F)F)c2)CC1 (stereo not drawn),–,51,–,–,–,–
CCc1ccc(NC(=O)CSc2nc3ncc(Br)cc3[nH]2)cc1,–,–,–,–,–,–
CC(=O)NC12CC3CC(C1)CC(C(=O)Nc1nc4ccc(F)cc4s1)(C3)C2,–,–,–,–,43.1,–
CNC(=O)NC(=O)CSc1nc(-c2cccs2)c(C#N)c(=O)[nH]1,–,–,–,·,45,–
Cn1c(=O)n(C)c2cc(/C=C(/C#N)C(=O)NCc3ccco3)ccc21,–,–,–,–,–,97
COc1ccc2c(c1OC)C(=O)OC2Nc1nc(-c2ccc(-c3ccccc3)cc2)cs1 (stereo not drawn),–,–,–,–,–,65
CC(C)(C)OC(=O)N1CC=C2C(C#N)=C(N)C(C#N)(C#N)C(c3cccs3)C2C1 (stereo not drawn),–,–,–,–,–,–
Cc1ccc2nc(-c3ccc(N)cc3)sc2c1,–,–,–,–,–,42
Nc1ccc(-c2nc3cc(N)ccc3s2)cc1,–,–,–,–,–,–
COc1cc(NS(=O)(=O)c2ccc(Br)cc2)c(OC)cc1NC(=O)c1ccco1,–,–,–,–,–,48
CCc1nnc(NC(=O)CSc2ccc(-c3nc4ccccc4[nH]3)cn2)s1,9.9,–,–,–,–,–
SMILES,Tb MetRS inh,NPR2 activator,MT1-MMP act inh,Bfl-1 A1 inh,NPR1 activator,SKN-1 block
C[C@@H]1[C@H](O)[C@@H](C)/C=C/C=C/C=C/C=C/C=C/C=C/C=C/[C@H](OC2O[C@H](C)[C@@H](O)[C@H](N)[C@@H]2O)C[C@@H]2O[C@](O)(C[C@@H](O)C[C@@H](O)[C@H](O)CC[C@@H](O)C[C@@H](O)CC(=O)O[C@H]1C)C[C@H](O)[C@H]2C(=O)O (stereo partly drawn),·,–,·,·,–,·
O=C(CN1CCCC1)Nc1sc2c(c1C(=O)Nc1ccc(Br)cc1)CCC2,–,–,–,–,–,38
O=C(O)CCNc1cc2ccccc2cc1C(=O)O,–,–,–,–,–,36
CC(C)C[C@H](NC1(C(=O)NC2CCCCC2)CCCCC1)C(=O)NCCc1c[nH]c2ccccc12,·,–,·,·,–,·
CC(C)(C)OC(=O)N1CC=C2C(C#N)=C(N)C(C#N)(C#N)[C@H](c3cccnc3)[C@H]2C1,–,–,–,–,48,–
COc1cccc(Oc2cn[nH]c2-c2ccc(O)cc2O)c1,–,–,–,–,55,–
O=C(Nc1nccs1)c1ccc2ccccc2c1,–,–,–,–,–,44
COc1ccc(S[C@]2(C(=O)N3CCN(C(C)=O)CC3)CC(=O)N(C(=O)Nc3ccc(C)c(Cl)c3)[C@@H]2c2ccc(OC)cc2)cc1,·,–,·,·,–,·
Cc1ccc(-c2nc3ncccn3c2Nc2ccc3c(c2)OCCO3)cc1,–,44,–,–,41,–
Cc1cc(C)c2nc(NC(=O)c3ccco3)sc2c1,–,–,–,–,–,–
O=c1c2cc(-c3ccccc3)sc2ncn1/N=C/c1ccco1,–,–,–,–,–,44
O=C(CSc1nc2ccccc2[nH]1)NN=Cc1c(F)cccc1Cl,·,–,·,·,–,·
COC(=O)C[C@@H]1CC[C@H]2[C@@H](COc3ccc(NC(=O)c4ccc(C(F)(F)F)cc4)cc3C(=O)N2C)O1,·,–,·,·,–,·
CC1=C(C(=O)N2CCOCC2)C(c2ccc(C)cc2)NC(=S)N1 (stereo not drawn),–,65,–,–,59,–
CCS(=O)(=O)c1ncc(Cl)c(C(=O)Nc2ccc(S(=O)(=O)N3CCCC(C)C3)cc2)n1 (stereo not drawn),–,41,–,49,43,–
COc1ccc(C)c(NC(=O)[C@@H]2CCCN2S(=O)(=O)c2cccc3cccnc23)c1,·,–,·,·,–,·
CN(C)CCCOc1ccc(Cl)cc1Br,5.9,–,–,–,–,–
CNC(=S)Nc1ccc(-c2nc3ccc(C)cc3s2)cc1,–,–,–,–,–,–
CN(C)c1ccc(C=c2c3ccccc3n3c2cc(-c2ccccc2)[n+]3C)cc1,–,–,–,·,–,–
CCOc1ccc(C(=O)Nc2cccc(-c3nc4ccccc4[nH]3)c2C)cc1[N+](=O)[O-],–,–,–,–,–,–
FCCCOc1ccc(/C=N/OCc2ccc(Cl)cc2)cc1,–,–,–,–,–,41.6
O=C(O)CSc1nnc(SCc2cccc3ccccc23)s1,–,–,–,–,–,–
O=C(Nc1nccs1)c1ccc(-c2ccc(F)cc2)o1,–,–,–,–,–,52
COc1cccc(NC(=O)NC2CCCCN(Cc3ccc(C)cc3)C2=O)c1 (stereo not drawn),·,–,·,·,–,·
COCCCNC(=O)c1cn(CC(C)C)c(=O)c2c1c1ccccc1n2C,–,–,–,–,–,50.4
Cc1ccc(/C=C2\CCC3=C2OC(N)=C(C#N)C3c2ccc(C)cc2)cc1 (stereo not drawn),–,·,–,–,·,35
c1ccc(OCc2nc3ccccc3s2)cc1,–,–,–,–,–,49
COc1cc2ccccc2cc1C(=O)Nc1nccs1,–,–,–,–,–,58
CN(C)CC(O)c1ccc(C=Cc2ccc(Cl)cc2)cc1 (stereo not drawn),–,–,–,·,–,53
CC(C)OC(=O)CSc1nnc(SCc2cccc3ccccc23)s1,–,–,–,–,–,32.2
